FGF22 binding – binders of human FGF22 protein, primary screen, FGF22 synaptogenesis inhibitor project, biophysical, thermal shift, single point; Fibroblast growth factor 22 (Homo sapiens), Q9HCT0; recombinant FGF22 thermal shift, SYPRO orange fluorescence; percent of sucrose octasulfate shift, DMSO zero; activity (Tm shift, normalised), % at 9.99 µM; hit rate 1.5% among 340,000;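 active = mean Tm shift, scaled 0 neutral to 100 positive control, at about 1.3% or above, every replicate too, limit read from the data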
Target sequence (Q9HCT0 whole entry, looked up): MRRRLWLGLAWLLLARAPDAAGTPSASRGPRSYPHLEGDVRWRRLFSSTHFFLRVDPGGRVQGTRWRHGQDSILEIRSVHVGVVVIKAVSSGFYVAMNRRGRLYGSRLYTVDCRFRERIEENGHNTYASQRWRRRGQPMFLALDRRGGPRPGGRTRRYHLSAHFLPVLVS
E-selectin induc – E-selectin induction in HUVECs, primary screen, imaging, HUVEC, immunofluorescence imaging, single point | P16581 | normalized: neutral wells 0, TNF-alpha wells 100 | activation, % at 7.58 µM | hit rate 0.37% among 260,000 | AID 686992, 2013;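 active = mean E-selectin-positive cell signal at least 10% of the positive control, reached in at least 60% of replicates, without over 20% cell loss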
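Material: HUVEC primary endothelial cells; Amount: 3,000 cells per well; Dosing: single concentration; Medium: EGM-2 growth medium on 0.1% gelatin-coated wells; Read-out basis: percent E-selectin-positive cells; Signal: immunofluorescence imaging; Control set: TNF-alpha, DMSO.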
FN deposition inh – inhibitors of fibronectin matrix deposition, primary screen, AH1F cells, Alexa488-fibronectin fluorescence, plate reader; AH1F fibroblasts, overnight; inhibition, % at 12.6 µM; hit rate 0.086% among 350,000;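 active = mean inhibition across replicates of 30% or more, regardless of how many single replicates reach that level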;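 note: positive control wells lacked labelled fibronectin entirely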
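Assay system: AH1F fibroblast monolayer, labelled fibronectin deposition. Amount: 10000 cells per well. Also added: labelled fibronectin 24 nM. Compound: single-point pinned compound. Incubation: cell attachment 1 h, compound and FN exposure overnight. Detection: fluorescence after three HBSS washes, excitation 485 nm, emission 525 nm. Read-out: inhibition of fibronectin deposition signal.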
Ecoli rRNA inh – reduced GFP signal of wild-type E. coli, primary screen, bacterial rRNA inhibitor project, GFP/RFP fluorescence, OD600, single point | E. coli WT GFP vs humanized-ribosome RFP mutants, 24 h; hits give low values; DMSO median 0, no signal -100 | GFP signal change (wild-type ribosome), % (concentration not given with the values) | hit rate 1.6% among 350,000;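 active = significant combined selectivity score with lowered wild-type GFP, culture density cut under 30%, mutant RFP and density less affected; inactive = any of these conditions unmet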
SIRT5 inh – SIRT5 desuccinylase inhibitors, primary screen, biochemical, fluorescence imaging, single point, set 5; AID 652115, 2013; Purified SirT5, succinyl-peptide AMC, trypsin-coupled fluorescence; inhibition, % at 15 µM; NAD-dependent protein deacylase sirtuin-5, mitochondrial (Homo sapiens), Q9NXA8; hit rate 1.1% among 330,000; in the data active = inhibition above about 15%
Target sequence (Q9NXA8 whole entry, looked up): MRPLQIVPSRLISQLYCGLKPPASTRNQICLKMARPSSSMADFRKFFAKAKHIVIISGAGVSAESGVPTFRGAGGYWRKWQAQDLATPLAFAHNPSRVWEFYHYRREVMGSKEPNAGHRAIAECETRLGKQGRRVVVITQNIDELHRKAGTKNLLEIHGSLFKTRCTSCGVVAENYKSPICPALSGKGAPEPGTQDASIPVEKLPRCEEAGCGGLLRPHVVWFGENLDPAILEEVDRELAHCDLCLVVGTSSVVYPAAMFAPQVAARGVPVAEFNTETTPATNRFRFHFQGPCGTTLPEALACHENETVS
Statin myotox sup – suppressors of statin myotoxicity in C2C12 myotubes, primary screen, cell-based, single point, plate reader; hit rate 0.78% among 330,000; rescue of ATP level, % at 7.49 µM; AID 602340, 2012; C2C12 myotubes + simvastatin, ATP luminescence, 48 h; scaled: DMSO 0, geranylgeraniol control 100;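 active = mean ATP rescue above about 67%, or every replicate alone reaching that limit, limit read from the data, passing the limit was not always enough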;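 note: myotubes were challenged with 10 µM simvastatin during compound exposure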
The depositor's hits bear a star; u = inconclusive; x = no result shown; ! = not active in a repeat. The list is not random: actives were taken first. Their share in the collection is about 4%.

SMILES	FGF22 binding	E-selectin induc	FN deposition inh	Ecoli rRNA inh	SIRT5 inh	Statin myotox sup
CN(Cc1nc(-c2cnccn2)no1)C1CC(C)(C)NC(C)(C)C1	43.3*	x	6.0	15.9	-2.7	x
O=C(/C=C/Nc1cccc([N+](=O)[O-])c1)c1cccs1	x	x	-2.2	x	x	9.3
CO[C@H]1CN(C)C(=O)c2cc(NS(=O)(=O)c3ccc(Cl)cc3)ccc2OC[C@H](C)NC[C@H]1C	0.0	-0.2	3.7	1.2	4.3	7.3
C[C@H]1CN([C@@H](C)CO)C(=O)c2cccc(NS(=O)(=O)c3ccccc3)c2O[C@@H]1CN(C)C(=O)NC1CCCCC1	0.1	-0.4	x	1.5	0.0	-42.3
Cc1cccc(S(=O)(=O)N2C[C@H]3[C@@H](c4ccccc42)[C@H](CO)N3C(=O)C2CC2)c1	-0.1	-0.5	x	-4.6	0.2	25.6
O=C(Nc1ccc(F)cc1F)Nc1sccc1-c1nc2ccccc2s1	0.1	0.4	-3.8	-21.6*	-2.2	-7.2
C[C@H](CO)N1C[C@H](C)[C@@H](CN(C)C(=O)NC2CCCCC2)Oc2ccc(NS(=O)(=O)c3cccs3)cc2C1=O	-0.8	2.7	-2.5	-0.3	16.4*!	-37.1
C[C@H]1CCCCO[C@H](CN(C)C(=O)CCC(F)(F)F)[C@@H](C)CN([C@@H](C)CO)C(=O)c2cc(NS(=O)(=O)c3ccc(Cl)cc3)ccc2O1	-0.5	-0.1	-3.4	-2.1	15.3*	x
CN(C)CCN(Cc1ccco1)c1ccccn1	43.0*	-0.1	5.0	13.4	x	-1.0
COc1cccc(-c2ccc3c(c2)O[C@H](CN(C)C(=O)c2ccccc2F)[C@@H](C)CN([C@H](C)CO)S3(=O)=O)c1	0.4	x	x	-6.5	2.5	-42.2
O=C(Nc1ccccc1F)C(=Cc1sc(N2CCOCC2)nc1-c1ccccc1)C(=O)Nc1ccccc1F	43.7*	x	-4.1	13.6	-1.2	x
COc1ccc(/C=N/NC(=O)c2sc(C)nc2C)cc1	43.0*	x	-1.9	11.8	4.9	-4.1
N#Cc1cccnc1N1CCN(C(=O)c2ccccc2)CC1	0.0	0.0	1.6	5.5	-7.0	3.6
CCN(CC)CCN(C(=O)c1ccc2c(c1)OCCO2)c1nc2cc(C)cc(C)c2s1	0.0	-0.6	-0.1	-20.8*	-0.3	x
O=C(Cc1ccccn1)NCC[C@@H]1CC[C@H](NS(=O)(=O)c2ccccc2)[C@H](CO)O1	-0.2	-0.2	x	0.1	7.3	-1.5
O=C(Nc1ccncc1)Nc1cccc(C(F)(F)F)c1	-0.4	-0.2	-8.5	-53.4	-1.1	-12.6
C[C@@H]1CN([C@H](C)CO)C(=O)c2ccccc2-c2ccccc2CO[C@@H]1CN(C)Cc1ccc(C(F)(F)F)cc1	-0.5	-0.4	-6.1	0.1	5.1	x
Nc1cc2c(cc1Cl)-c1ccccc1C2=NO	-0.2	1.1	7.8	-55.4	23.7*	-2.9
Cc1ccc([C@H]2C(C(=O)O)=CC[C@@H](c3ccc(C)cc3)N2S(=O)(=O)c2ccccc2C)cc1	x	-0.3	-1.4	-39.0*	x	7.1
Cc1nc(CN(C)Cc2nc(Cc3cccc(F)c3)no2)cs1	42.3	2.2	0.4	6.4	25.5*	-8.8
CCSc1nc2c(c(=O)[nH]c(=O)n2C)n1C	x	x	-6.2	x	x	-3.3
Cc1noc(C)c1NC(=O)N(C)C[C@@H]1Oc2c(NC(=O)CCCCCC(=O)Nc3ccccc3N)cccc2C(=O)N([C@@H](C)CO)C[C@H]1C	-0.1	0.1	6.7	2.0	-4.3	x
CO[C@@H]1CN(C)C(=O)c2cc(NC(=O)C3CCC3)ccc2OC[C@H](C)N(C(=O)NC(C)C)C[C@@H]1C	0.3	-0.1	0.4	1.6	2.0	4.0
CC(NC(=O)CN(C)S(=O)(=O)c1cnc[nH]1)c1ccccc1 (configuration not stated)	43.9*	3.0	4.3	22.1	-0.4	x
CCOC(=O)N1CCN(C(=O)CCCn2c(=O)[nH]c3ccccc3c2=O)CC1	x	x	2.1	x	x	4.6
SMILES	FGF22 binding	E-selectin induc	FN deposition inh	Ecoli rRNA inh	SIRT5 inh	Statin myotox sup
COc1ccc2c3c([nH]c2c1)[C@@H](CO)N(Cc1ccc(Cl)cc1)CC31CN(Cc2ccccc2)C1	x	x	x	-10.4	x	x
CC(C)NC(=O)N(C)C[C@@H]1Oc2ccc(NS(=O)(=O)c3cccs3)cc2CC(=O)N([C@@H](C)CO)C[C@H]1C	0.2	28.5*	x	2.9	1.4	9.1
COCC(=O)Nc1ccc2c(c1)OC[C@@H](C)N(C)C[C@@H](C)[C@H](OC)CN(C)C2=O	-0.1	0.4	1.0	-0.7	-0.5	1.6
Cc1ccc(NC(=O)CN2C(=O)NC3(CCCc4ccccc43)C2=O)cc1S(=O)(=O)N1CCOCC1 (configuration not stated)	43.9*	1.3	3.3	-11.1	-4.4	-5.4
CCOC(=O)c1cnc2c(c(C3CC3)nn2C)c1N1CCOCC1	-0.2	29.0*	1.8	-18.4	x	x
CN1C(=O)c2cc(NC(=O)C3CCCC3)ccc2OC[C@@H]2O[C@H](CC(=O)NCCc3ccncc3)CC[C@H]21	0.7	-0.1	0.5	3.5	0.9	x
COCCNC(=O)C(c1ccc(C)o1)N(Cc1ccc(F)cc1)C(=O)Cn1nnc2ccccc21 (configuration not stated)	x	x	x	x	x	18.0
O=C(O)c1ccc(COc2ccc([N+](=O)[O-])cc2)o1	-0.2	-0.1	2.0	3.8	18.6*	17.6
COc1cccc(S(=O)(=O)N[C@@H]2CC[C@H](CCn3cc(-c4ccc(F)cc4)nn3)O[C@H]2CO)c1	0.2	-0.9	-7.5	0.8	-2.5	6.7
CC(=O)Nc1ccc(S(=O)(=O)Nc2ccc(-n3cnnn3)cc2)cc1	0.2	-0.3	-5.7	0.7	23.3*	-0.3
O=C(/C=C/c1ccc(OCCCF)cc1)Nc1ccnc(-c2cccnc2)n1	43.6*	x	-13.3	10.6	-4.2	-9.4
CC(CC(=O)OCC(=O)NC1CCS(=O)(=O)C1)c1ccccc1 (configuration not stated)	42.9*	0.0	4.4	0.7	x	-6.1
O=C(OCC1OC(n2cc(Br)c(=O)[nH]c2=O)C(Br)C1O)c1ccccc1 (configuration not stated)	0.7	0.5	-0.7	6.5	-3.5	u
Cc1c(NC(=O)COc2cccc(Cl)c2Cl)c(=O)n(-c2ccccc2)n1C	42.9*	0.2	0.1	0.5	-7.7	x
NC(=O)CNc1n[nH]c(=S)[nH]c1=O	43.0*	x	-0.4	x	6.8	x
Cc1cccc(OC(C)C(=O)N/N=C\c2ccncc2)c1 (configuration not stated)	0.2	372.3*	1.2	0.0	1.8	3.9
O=C(O)CCc1nn2c3ccccc3n(CC(=O)c3ccccc3)c2nc1=O	x	x	-6.9	x	x	20.0
COc1ccc(NC(=O)c2ccc3c(c2)OCCO3)cc1OC	0.0	-0.1	-1.6	5.7	-0.8	38.8

Screening results from PubChem BioAssay.
